Reference: ChEMBL document CHEMBL1129425, “New potent antihyperglycemic agents in db/db mice: synthesis and structure-activity relationship studies of (4-substituted benzyl) (trifluoromethyl)pyrazoles and -pyrazolones” (1996)

Key:
Format in all cases: functional
[1] = test system: Mus musculus; assay: Percent change in the plasma glucose concentration of drug-treated db/db mice ([…], perorally) relative to vehicle at the dose 20 mg/kg.; conditions: route oral
Method in brief: (§1)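 Oral dosing of db/db mice once daily for 3 days, fed ad libitum. On day 4, food was withdrawn and a fourth dose given, then mice were fasted. After 4 h, mice were anesthetized with halothane and decapitated, and blood was collected into fluoride tubes. Plasma glucose was measured on an autoanalyzer and reported as mean ± SE percent change versus vehicle controls. […]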

[2] = test system: Mus musculus; assay: Percent change in the plasma glucose concentration of drug -treated db/db mice ([…], perorally) relative to vehicle at the dose 2 mg/kg; conditions: route oral
[3] = test system: Mus musculus; assay: Percent change in the plasma glucose concentration of drug-treated db/db mice (4-6 mice, perorally) relative to vehicle at the dose 5 mg/kg.; conditions: route oral; method in brief: as §1
[4] = organism: Mus musculus; assay: Percent change in the plasma glucose concentration of drug -treated db/db mice ([…], perorally) relative to vehicle (dose not specified)
[5] = test system: Mus musculus; assay: Percent change in the plasma glucose concentration of drug -treated db/db mice ([…], perorally) relative to vehicle at the dose 100 mg/kg; conditions: route oral
[6] = test system: Mus musculus; assay: Percent change in the plasma glucose concentration of drug -treated db/db mice (4-6 mice, perorally) relative to vehicle at the dose 120 mg/kg; conditions: route oral; method in brief: as §1
[7] = test system: Mus musculus; assay: Concentration required to cause significant reduction in plasma glucose when administered orally in mice.; conditions: po
[8] = test system: Mus musculus; assay: Percent change in the plasma glucose concentration of drug -treated db/db mice ([…], perorally) relative to vehicle at the dose 0.5 mg/kg; conditions: route oral; method in brief: as §1
[9] = test system: Mus musculus; assay: Percent change in the plasma glucose concentration of drug -treated db/db mice (4-6 mice, perorally) relative to vehicle at the dose mg/kg; method in brief: as §1

| SMILES | Change [1] | Change [3] | also measured |
| --- | --- | --- | --- |
| Oc1[nH]nc(C(F)(F)F)c1Cc1ccc(I)cc1 | -48% | – | – |
| CCCCSc1ccc(Cc2c(C(F)(F)F)n[nH]c2O)cc1 | -3% | – | – |
| Oc1[nH]nc(C(F)(F)F)c1Cc1ccc(C(F)(C(F)(F)F)C(F)(F)F)cc1 | 1% | – | – |
| COc1nn(C)c(C(F)(F)F)c1Cc1ccc(SC)cc1 | -49% | -41% | Change [2]: -20% |
| CSc1ccc(Cc2c(C(F)(F)F)[nH]n(C)c2=O)cc1 | – | -11% | Change [4]: -40% |
| Oc1[nH]nc(C(F)(F)F)c1Cc1ccc(Cl)cc1 | – | -6% | – |
| CSc1ccc(Cc2c(C(F)(F)F)[nH]n(Cc3ccccc3)c2=O)cc1 | 10% | – | – |
| Oc1[nH]nc(C(F)(F)F)c1Cc1ccc(F)cc1 | -20% | -3% | – |
| CC(O)c1ccc(Cc2c(C(F)(F)F)n[nH]c2O)cc1 (configuration not stated) | – | -18% | – |
| CCSc1ccc(Cc2c(C(F)(F)F)n[nH]c2O)cc1 | -38% | -25% | Change [2]: -23% |
| CSc1ccc(CC2(C)C(=O)NN=C2C(F)(F)F)cc1 (configuration not stated) | -9% | – | – |
| CSc1ccc(Cc2c(C)n[nH]c2O)cc1 | -36% | – | Change [5]: -39% |
| Oc1[nH]nc(C(F)(F)F)c1Cc1ccc(SC(F)(F)F)cc1 | -15% | 5% | – |
| CSc1ccc(CC2(C)C(=O)N(C)N=C2C(F)(F)F)cc1 (configuration not stated) | 6% | – | – |
| Oc1[nH]nc(C(F)(F)F)c1Cc1ccc(Br)cc1 | -47% | -24% | Change [2]: -5% |
| CCCCc1ccc(Cc2c(C(F)(F)F)n[nH]c2O)cc1 | – | -7% | – |
| C[S+]([O-])c1ccc(Cc2c(C(F)(F)F)n[nH]c2O)cc1 (configuration not stated) | – | -33% | Change [2]: -25% |
| CCCCCCc1ccc(Cc2c(C(F)(F)F)n[nH]c2O)cc1 | 5% | – | – |
| CCOc1nn(CC)c(C(F)(F)F)c1Cc1ccc(SC)cc1 | – | 5% | – |
| CCNc1ccc(Cc2c(C(F)(F)F)n[nH]c2O)cc1 | – | -11% | Change [6]: -61% |
| Oc1[nH]nc(C(F)(F)F)c1Cc1ccc(OC(F)(F)F)cc1 | – | -4% | – |
| Cc1ccc(Cc2c(C(F)(F)F)n[nH]c2O)cc1 | -36% | – | – |
| CC(=O)c1ccc(Cc2c(C(F)(F)F)n[nH]c2O)cc1 | – | -19% | – |

| SMILES | Change [1] | Change [3] | also measured |
| --- | --- | --- | --- |
| CSc1ccc(Cc2c(C(F)(F)F)n[nH]c2OC(C)C)cc1 | -40% | – | – |
| CCOc1c(Cc2ccc(SC)cc2)c(C(F)(F)F)nn1CC | – | -23% | – |
| CSc1ccc(Cc2c(C(F)(F)F)n[nH]c2O)cc1 | -57% | -43% | ED50 [7]: 9.85 mg/kg; Change [2]: -29%; Change [5]: -68%; Change [8]: -13% |
| COc1ccc(Cc2c(C(F)(F)F)n[nH]c2O)cc1 | – | -22% | – |
| CCCCOc1[nH]nc(C(F)(F)F)c1Cc1ccc(CC)cc1 | -34% | – | – |
| COc1c(Cc2ccc(SC)cc2)c(C(F)(F)F)nn1C | – | -39% | – |
| CCc1ccc(Cc2c(C(F)(F)F)n[nH]c2OC)cc1 | – | -36% | – |
| CCCc1ccc(Cc2c(C(F)(F)F)n[nH]c2O)cc1 | -44% | – | – |
| CSc1ccc(Cc2c(C(F)(F)F)n(C)n(C)c2=O)cc1 | -6% | – | – |
| CC(C)(C)C(=O)c1ccc(Cc2c(C(F)(F)F)n[nH]c2O)cc1 | – | – | Change [9]: -23% |
| CC(C)(C)c1ccc(Cc2c(C(F)(F)F)n[nH]c2O)cc1 | -7% | – | – |
| CC(C)Sc1ccc(Cc2c(C(F)(F)F)n[nH]c2O)cc1 | -32% | – | – |
| C/C(=N\O)c1ccc(Cc2c(C(F)(F)F)n[nH]c2O)cc1 | – | -28% | – |
| CSc1ccc(Cc2c(C(F)(F)F)n(C)[nH]c2=O)cc1 | -29% | -7% | – |
| CCCCOc1nn(CCCC)c(C(F)(F)F)c1Cc1ccc(CC)cc1 | -3% | – | – |
| CC(C)c1ccc(Cc2c(C(F)(F)F)n[nH]c2O)cc1 | – | -17% | – |
| CCc1ccc(Cc2c(C(F)(F)F)n[nH]c2O)cc1 | – | -39% | Change [2]: -28%; Change [8]: -11% |
| Oc1[nH]nc(C(F)(F)F)c1Cc1ccc(C(F)(F)F)cc1 | – | -15% | – |
| CCc1ccc(Cc2c(OC)nn(C)c2C(F)(F)F)cc1 | – | -38% | – |
| COc1[nH]nc(C(F)(F)F)c1Cc1ccc(SC)cc1 | -57% | – | Change [2]: -16% |
| CS(=O)(=O)c1ccc(Cc2c(C(F)(F)F)n[nH]c2O)cc1 | – | 2% | – |
| Oc1[nH]nc(C(F)(F)F)c1Cc1ccc2ccccc2c1 | -45% | – | – |
| Oc1[nH]nc(C(F)(F)F)c1Cc1ccccc1 | – | – | Change [5]: -33% |
